Experimental data: paper PMC3502708 (Journal of molecular biology, 2012)

B1: N-MORFΔPHD1/2: N-MORF (amino acids 1–215) in which the PHD1/2 fingers are deleted, Flag-tag fusion (protein)
chain: MVKLANPLYTEWILEAIQKIKKQKQRPSEERICHAVSTSHGLDKKTVSEQLELSVQDGSVLKVTNKGLASYKDPDNPGRFSSVKPGTFPKSAKGSRGSCNDLRNVDWNKLLRRAIEGLEEPNGSSLKNIEKYLRSQSDLTSTTNNPAFQQRLRLGAKRAVNNGRLLKDGPQYRVNYGSLDGKGAPQYPSAFPSSLPPVSLLPHEKDQPRADPIPI
modifications: left off: Flag, end not stated, kept
B2: GFP-N-MORFΔPHD1/2: GFP-tagged N-MORFΔPHD1/2 (amino acids 1–215) (protein, UniProt Q8WYB5 1-215, looked up, fragment)
chain: B1 chain
modifications: GFP tag
B3: N-MORF: entire N-terminal region of MORF (amino acids 1–352), Flag-tag fusion (protein)
chain: MVKLANPLYTEWILEAIQKIKKQKQRPSEERICHAVSTSHGLDKKTVSEQLELSVQDGSVLKVTNKGLASYKDPDNPGRFSSVKPGTFPKSAKGSRGSCNDLRNVDWNKLLRRAIEGLEEPNGSSLKNIEKYLRSQSDLTSTTNNPAFQQRLRLGAKRAVNNGRLLKDGPQYRVNYGSLDGKGAPQYPSAFPSSLPPVSLLPHEKDQPRADPIPICSFCLGTKESNREKKPEELLSCADCGSSGHPSCLKFCPELTTNVKALRWQCIECKTCSACRVQGRNADNMLFCDSCDRGFHMECCDPPLSRMPKGMWICQVCRPKKKGRKLLHEKAAQIKRRYAKPIGRPKNKLKQR
modifications: left off: Flag, end not stated, kept
B4: GFP-N-MORF: GFP-tagged N-MORF (amino acids 1–352) (protein, UniProt Q8WYB5 1-352, looked up, fragment)
chain: B3 chain
modifications: GFP tag

Tests used:
[1] = system: endogenous H3K14ac / histone H3 in HEK293 cells; format: cell-based; settings: anti-Flag IP, anti-H3K14ac immunoblot
How it was run: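 HEK293 cells were seeded at 300,000 per 6 cm dish and lipofection-transfected with Flag-tagged MORF N-terminal constructs (aa 1–352, or aa 1–215 lacking PHD1/2). After about 48 h, cells were lysed in buffer with 150 mM KCl and immunoprecipitated on anti-Flag M2 agarose. Beads were washed extensively and eluted in 50 mM phosphoric acid. Blots were probed with anti-Flag, anti-H3K14ac and anti-H3. Where indicated, TSA (3 μM) was added to the medium 6 h before harvest.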

[2] = system: HEK293 cells; assay: Live green fluorescence microscopy of GFP-MORF constructs; format: cell-based; settings: 18 h post-transfection

Molecule	Co-immunoprecipitation of endogenous H3K14ac [1]	Subcellular localization of GFP-MORF construct [2]
B1	unable to pull down acetylated histone H3	
B2		evenly dispersed in the nucleus
B3	co-immunoprecipitated endogenous H3K14ac	
B4		clearly associated with chromatin forming nuclear speckles
